The text below walks through data of article PMC4064470 (Journal of medicinal chemistry, 2013).

The target in one assay is T1, recombinant mouse VAP-1 (Mus musculus, UniProt O70423).
T1 sequence (O70423 1-765): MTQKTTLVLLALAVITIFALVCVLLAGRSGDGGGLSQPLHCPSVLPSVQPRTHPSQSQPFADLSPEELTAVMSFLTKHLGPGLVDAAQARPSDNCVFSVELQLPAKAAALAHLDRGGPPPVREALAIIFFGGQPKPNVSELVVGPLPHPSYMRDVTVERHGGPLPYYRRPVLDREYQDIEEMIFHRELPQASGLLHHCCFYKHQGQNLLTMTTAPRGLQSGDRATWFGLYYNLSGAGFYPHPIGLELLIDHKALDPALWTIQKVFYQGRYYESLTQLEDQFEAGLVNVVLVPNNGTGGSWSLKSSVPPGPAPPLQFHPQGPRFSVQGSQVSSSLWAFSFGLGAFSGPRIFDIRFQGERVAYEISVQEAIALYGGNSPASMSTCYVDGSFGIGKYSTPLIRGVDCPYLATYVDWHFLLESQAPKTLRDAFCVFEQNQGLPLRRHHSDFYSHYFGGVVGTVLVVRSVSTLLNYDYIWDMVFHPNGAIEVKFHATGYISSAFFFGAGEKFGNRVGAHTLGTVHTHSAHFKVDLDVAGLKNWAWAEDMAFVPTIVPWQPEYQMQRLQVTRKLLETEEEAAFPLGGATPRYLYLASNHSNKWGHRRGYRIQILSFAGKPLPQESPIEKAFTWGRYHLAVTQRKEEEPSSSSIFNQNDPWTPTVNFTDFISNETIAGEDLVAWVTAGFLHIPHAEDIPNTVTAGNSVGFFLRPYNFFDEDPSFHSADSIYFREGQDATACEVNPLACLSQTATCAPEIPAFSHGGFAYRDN
Put plainly: In vitro inhibition of recombinant mouse VAP-1 activity. Type of assay: biochemical. As to conditions: control compound; mouse VAP-1 in Figure 1. The procedure, abridged:
(§1)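 Enzyme source was lysate of CHO cells stably transfected with VAP-1 (native CHO has negligible activity), dosed to give 0.6 A490/h. Test compound (1 nM–50 μM) was preincubated 30 min at 37 °C with 0.2 M potassium phosphate pH 7.6, 1 mM 2,4-dichlorophenol, 500 μM 4-aminoantipyrine and 4 U/ml HRP. Then 1 mM benzylamine (final) was added for 1 h at 37 °C and A490 read. Percent inhibition was background-corrected and IC50 fitted, from two to six experiments.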

For another assay, the target named is T2, recombinant human VAP-1 (Homo sapiens, UniProt Q16853).
T2 sequence (Q16853 1-763): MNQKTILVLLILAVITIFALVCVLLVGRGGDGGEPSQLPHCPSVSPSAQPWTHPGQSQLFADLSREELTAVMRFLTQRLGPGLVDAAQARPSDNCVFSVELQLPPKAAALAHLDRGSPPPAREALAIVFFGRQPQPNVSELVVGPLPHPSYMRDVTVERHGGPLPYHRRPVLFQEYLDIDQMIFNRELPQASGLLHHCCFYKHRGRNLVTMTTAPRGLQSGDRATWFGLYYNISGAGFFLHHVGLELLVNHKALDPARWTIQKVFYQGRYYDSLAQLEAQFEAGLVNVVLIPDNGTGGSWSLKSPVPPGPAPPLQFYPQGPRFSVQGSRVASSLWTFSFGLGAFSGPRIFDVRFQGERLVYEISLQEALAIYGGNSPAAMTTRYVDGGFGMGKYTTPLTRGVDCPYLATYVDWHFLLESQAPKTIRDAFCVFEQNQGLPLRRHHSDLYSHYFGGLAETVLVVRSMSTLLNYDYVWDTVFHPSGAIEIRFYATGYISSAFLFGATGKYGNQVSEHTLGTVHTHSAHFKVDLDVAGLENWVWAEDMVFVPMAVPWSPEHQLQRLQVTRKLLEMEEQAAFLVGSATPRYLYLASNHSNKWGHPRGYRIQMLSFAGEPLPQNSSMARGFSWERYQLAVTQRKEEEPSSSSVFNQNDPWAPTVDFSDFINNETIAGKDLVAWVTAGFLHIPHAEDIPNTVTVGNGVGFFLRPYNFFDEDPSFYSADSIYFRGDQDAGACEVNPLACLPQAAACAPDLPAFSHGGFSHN
Put plainly: In vitro inhibition of recombinant human VAP-1 activity. It is filed as biochemical. As to conditions: control compound. The procedure, abridged: as §1

SMILES strings stand for the structures.

For `CN(N)[C@H](c1ccccc1)[C@@H](O)c1ccccc1.O=C(O)C(O)C(O)C(=O)O` [Compound 11d, (1S,2R)-2-(1-methylhydrazino)-1,2-diphenylethanol (S,S)-tartrate salt], on recombinant mouse VAP-1, the “inhibition of rodent VAP-1 (in words)” value is given as “inhibits”. Besides, the “inhibition of human VAP-1 (in words)” value at recombinant human VAP-1 is listed as “inhibits”.
